# What was measured:
# Bacillus subtilis = assay: Antibacterial activity against penicillin-susceptible Bacillus subtilis ATCC9372 by broth microdilution method; format: functional
# How it was run: (§1)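 MIC determined by standard broth microdilution per NCCLS recommendations, read as minimal inhibitory concentration in µg/mL. Standard ATCC strains tested alongside the other panel strains, with clarithromycin and azithromycin as reference agents.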
# Streptococcus pneumoniae [1] = assay: Antibacterial activity against erythromycin-resistant Streptococcus pneumoniae B1 by broth microdilution method; format: functional
# How it was run: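 MIC by standard NCCLS broth microdilution, reported in µg/mL. The strain expresses the ermB gene. Clarithromycin and azithromycin were run alongside as references.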
# Streptococcus pyogenes = assay: Antibacterial activity against erythromycin-resistant Streptococcus pyogenes R1 by broth microdilution method; format: functional
# How it was run: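 MIC by standard NCCLS broth microdilution, reported in µg/mL. The strain is a clinically isolated erythromycin-resistant strain. Clarithromycin and azithromycin were run alongside as references.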
# Pseudomonas aeruginosa = assay: Antibacterial activity against penicillin-susceptible Pseudomonas aeruginosa ATCC 27853 by broth microdilution method; format: functional; how it was run: as §1
# Staphylococcus aureus [2] = assay: Antibacterial activity against erythromycin-susceptible Staphylococcus aureus ATCC 25923 by broth microdilution method; format: functional; how it was run: as §1
# Staphylococcus aureus [3] = assay: Antibacterial activity against penicillin-resistant Staphylococcus aureus ATCC 31007 by broth microdilution method; format: functional
# How it was run: (§2)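 MIC by standard NCCLS broth microdilution against resistant S. aureus strains, reported in µg/mL. Clarithromycin and azithromycin were run alongside as references.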
# Staphylococcus aureus [4] = assay: Antibacterial activity against methicillin-resistant Staphylococcus aureus ATCC 43300 by broth microdilution method; format: functional; how it was run: as §2
# Streptococcus pneumoniae [5] = assay: Antibacterial activity against erythromycin-resistant Streptococcus pneumoniae AB11 by broth microdilution method; format: functional
# How it was run: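 MIC by standard NCCLS broth microdilution, reported in µg/mL. The strain expresses the ermB and mefA genes. Clarithromycin and azithromycin were run alongside as references.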
# [6] = Chemical stability of the compound in pH 7.4 phosphate solution after 24 hrs by HPLC analysis; format: physicochemical; details: buffer, pH 7.4, 24 h
# How it was run: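 Compound held in phosphate solution (pH = 7.4) at 25 °C and monitored by HPLC over 24 h. Stability judged from change in peak area.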
SMILES,MIC (Bacillus subtilis) [µg/mL],MIC (Streptococcus pneumoniae [1]) [µg/mL],MIC (Streptococcus pyogenes) [µg/mL],MIC (Pseudomonas aeruginosa) [µg/mL],MIC (Staphylococcus aureus [2]) [µg/mL],MIC (Staphylococcus aureus [3]) [µg/mL],MIC (Staphylococcus aureus [4]) [µg/mL],MIC (Streptococcus pneumoniae [5]) [µg/mL],Stabilty [6]
CO[C@]1(C)C[C@@H](C)[C@H](OC(=O)c2ccccc2Br)[C@H](C)CN(C)CCOC(=O)[C@H](C)C(=O)[C@H](C)[C@H]1O[C@@H]1O[C@H](C)C[C@H](N(C)C)[C@H]1OC(=O)c1ccccc1Br,> 128,> 256,> 256,> 128,128,> 256,> 256,> 256,
CO[C@]1(C)C[C@@H](C)[C@H](OC(=O)c2ccc([N+](=O)[O-])cc2)[C@H](C)CN(C)CCOC(=O)[C@H](C)C(=O)[C@H](C)[C@H]1O[C@@H]1O[C@H](C)C[C@H](N(C)C)[C@H]1OC(=O)c1ccc([N+](=O)[O-])cc1,> 128,> 256,> 256,> 128,64,> 256,> 256,> 256,
CO[C@]1(C)C[C@@H](C)[C@H](OC(=O)c2ccc(C(F)(F)F)cc2)[C@H](C)CN(C)CCOC(=O)[C@H](C)C(=O)[C@H](C)[C@H]1O[C@@H]1O[C@H](C)C[C@H](N(C)C)[C@H]1OC(=O)c1ccc(C(F)(F)F)cc1,> 128,> 256,> 256,> 128,64,> 256,> 256,> 256,
CO[C@]1(C)C[C@@H](C)[C@H](OC(=O)c2ccc(C)cc2)[C@H](C)CN(C)CCOC(=O)[C@H](C)C(=O)[C@H](C)[C@H]1O[C@@H]1O[C@H](C)C[C@H](N(C)C)[C@H]1OC(=O)c1ccc(C)cc1,> 128,> 256,> 256,> 128,128,> 256,> 256,> 256,Stable
CO[C@]1(C)C[C@@H](C)[C@H](OC(=O)c2ccccc2)[C@H](C)CN(C)CCOC(=O)[C@H](C)C(=O)[C@H](C)[C@H]1O[C@@H]1O[C@H](C)C[C@H](N(C)C)[C@H]1OC(=O)c1ccccc1,> 128,> 256,> 256,> 128,128,> 256,> 256,> 256,Stable
CO[C@]1(C)C[C@@H](C)[C@H](OC(=O)c2cccc([N+](=O)[O-])c2)[C@H](C)CN(C)CCOC(=O)[C@H](C)C(=O)[C@H](C)[C@H]1O[C@@H]1O[C@H](C)C[C@H](N(C)C)[C@H]1OC(=O)c1cccc([N+](=O)[O-])c1,> 128,> 256,> 256,> 128,128,> 256,> 256,> 256,
CC[C@H]1OC(=O)[C@H](C)[C@@H](O[C@H]2C[C@@](C)(OC)[C@@H](O)[C@H](C)O2)[C@H](C)[C@@H](O[C@@H]2O[C@H](C)C[C@H](N(C)C)[C@H]2O)[C@](C)(OC)C[C@@H](C)C(=O)[C@H](C)[C@@H](O)[C@]1(C)O [CLARITHROMYCIN],≤ 0.25,> 256,256,16,≤ 0.25,> 256,> 256,256,
CO[C@]1(C)C[C@@H](C)[C@H](OC(=O)c2cccc(F)c2)[C@H](C)CN(C)CCOC(=O)[C@H](C)C(=O)[C@H](C)[C@H]1O[C@@H]1O[C@H](C)C[C@H](N(C)C)[C@H]1OC(=O)c1cccc(F)c1,> 128,> 256,> 256,> 128,128,> 256,> 256,> 256,
COc1ccc(C(=O)O[C@@H]2[C@H](C)CN(C)CCOC(=O)[C@H](C)C(=O)[C@H](C)[C@@H](O[C@@H]3O[C@H](C)C[C@H](N(C)C)[C@H]3OC(=O)c3ccc(OC)cc3)[C@](C)(OC)C[C@H]2C)cc1,> 128,> 256,> 256,> 128,64,> 256,> 256,> 256,
CO[C@]1(C)C[C@@H](C)[C@H](OC(=O)c2ccc(F)cc2)[C@H](C)CN(C)CCOC(=O)[C@H](C)C(=O)[C@H](C)[C@H]1O[C@@H]1O[C@H](C)C[C@H](N(C)C)[C@H]1OC(=O)c1ccc(F)cc1,> 128,> 256,> 256,> 128,128,> 256,> 256,> 256,
COc1cccc(C(=O)O[C@@H]2[C@H](C)CN(C)CCOC(=O)[C@H](C)C(=O)[C@H](C)[C@@H](O[C@@H]3O[C@H](C)C[C@H](N(C)C)[C@H]3OC(=O)c3cccc(OC)c3)[C@](C)(OC)C[C@H]2C)c1,> 128,> 256,> 256,> 128,128,> 256,> 256,> 256,
CCCc1ccc(C(=O)O[C@@H]2[C@H](C)CN(C)CCOC(=O)[C@H](C)C(=O)[C@H](C)[C@@H](O[C@@H]3O[C@H](C)C[C@H](N(C)C)[C@H]3OC(=O)c3ccc(CCC)cc3)[C@](C)(OC)C[C@H]2C)cc1,> 128,> 256,> 256,> 128,64,> 256,> 256,> 256,
CCc1ccc(C(=O)O[C@@H]2[C@H](C)CN(C)CCOC(=O)[C@H](C)C(=O)[C@H](C)[C@@H](O[C@@H]3O[C@H](C)C[C@H](N(C)C)[C@H]3OC(=O)c3ccc(CC)cc3)[C@](C)(OC)C[C@H]2C)cc1,> 128,> 256,> 256,> 128,64,> 256,> 256,> 256,
CCOc1ccc(C(=O)O[C@@H]2[C@H](C)CN(C)CCOC(=O)[C@H](C)C(=O)[C@H](C)[C@@H](O[C@@H]3O[C@H](C)C[C@H](N(C)C)[C@H]3OC(=O)c3ccc(OCC)cc3)[C@](C)(OC)C[C@H]2C)cc1,> 128,> 256,> 256,> 128,128,> 256,> 256,> 256,
CO[C@]1(C)C[C@@H](C)[C@H](OC(=O)c2cc(Cl)cc(Cl)c2)[C@H](C)CN(C)CCOC(=O)[C@H](C)C(=O)[C@H](C)[C@H]1O[C@@H]1O[C@H](C)C[C@H](N(C)C)[C@H]1OC(=O)c1cc(Cl)cc(Cl)c1,> 128,> 256,> 256,> 128,128,> 256,> 256,> 256,
CC[C@H]1OC(=O)[C@H](C)[C@@H](O[C@H]2C[C@@](C)(OC)[C@@H](O)[C@H](C)O2)[C@H](C)[C@@H](O[C@@H]2O[C@H](C)C[C@H](N(C)C)[C@H]2O)[C@](C)(O)C[C@@H](C)CN(C)[C@H](C)[C@@H](O)[C@]1(C)O [AZITHROMYCIN],≤ 0.25,> 256,256,32,≤ 0.25,> 256,> 256,128,
CO[C@]1(C)C[C@@H](C)[C@H](OC(=O)c2cccc(Br)c2)[C@H](C)CN(C)CCOC(=O)[C@H](C)C(=O)[C@H](C)[C@H]1O[C@@H]1O[C@H](C)C[C@H](N(C)C)[C@H]1OC(=O)c1cccc(Br)c1,> 128,> 256,> 256,> 128,64,> 256,> 256,> 256,
CO[C@]1(C)C[C@@H](C)[C@H](OC(=O)c2ccc(Br)cc2)[C@H](C)CN(C)CCOC(=O)[C@H](C)C(=O)[C@H](C)[C@H]1O[C@@H]1O[C@H](C)C[C@H](N(C)C)[C@H]1OC(=O)c1ccc(Br)cc1,> 128,> 256,> 256,> 128,128,> 256,> 256,> 256,
CO[C@]1(C)C[C@@H](C)[C@H](OC(=O)c2cccc(Cl)c2)[C@H](C)CN(C)CCOC(=O)[C@H](C)C(=O)[C@H](C)[C@H]1O[C@@H]1O[C@H](C)C[C@H](N(C)C)[C@H]1OC(=O)c1cccc(Cl)c1,> 128,> 256,> 256,> 128,64,> 256,> 256,> 256,
CO[C@]1(C)C[C@@H](C)[C@H](OC(=O)c2cccc(C)c2)[C@H](C)CN(C)CCOC(=O)[C@H](C)C(=O)[C@H](C)[C@H]1O[C@@H]1O[C@H](C)C[C@H](N(C)C)[C@H]1OC(=O)c1cccc(C)c1,> 128,> 256,> 256,> 128,128,> 256,> 256,> 256,
